This excerpt belongs to a sample that is enriched for hits.
PTEN del growth: growth suppression of PTEN-null HCT116, primary screen, cell-based, CellTiter-Glo | HCT116 PTEN-null viability, 60 h; stronger effect = lower value | viability, % at 10 µM | 140,000 compounds, 1.2% hits | AID 827, 2007;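 active = viability at or below a set limit, 4 SD under the median of all tested compounds, cut at about 3.7% in these data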;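 note: PTEN knockout HCT116 line with beta catenin targeted HCT116 as companion control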
Fibroblast inh: antiproliferative effect on LL 47 fibroblasts – human, LL 47 cells, CellTiter-Glo luminescence, primary screen; viability, % at 10 µM; 85,000 compounds, 1.1% hits; AID 719, 2007; LL 47 human lung fibroblast viability, ATP luminescence; stronger effect = lower value;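 active = viability at or below 50% in the single dose screen; inactive = viability above 50%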;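 note: compound exposure lasted 72 h before the ATP readout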
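Material: human LL 47 lung fibroblast cells; quantity: 1,150 cells/well; medium: IMEM plus 15% FBS; doses: 0.1% DMSO in all compound wells; timing: overnight attachment after seeding, then 72 h compound exposure at 37 °C; detection: CellTiter-Glo luminescence; measure: % viability of median cell-only signal; controls: cell-only wells, no compound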
H69AR inhibit: proliferation blockers of H69AR lung cancer cells, primary screen, cell-based, human, 86K library; H69AR lung tumor viability, ATP luminescence, 72 h; stronger effect = lower value; viability, % at 10 µM; 85,000 compounds, 6% hits;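 active = viability at or below 40%; inactive = viability above 40%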;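 note: multidrug resistant small cell line overexpressing MRP-1 efflux transporter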
HCT116 bCat-KO: primary screen for growth suppressors in beta-catenin knockout HCT116 cells (colon tumor, human) | HCT116 beta-catenin knockout viability, CellTiter-Glo, 60 h; stronger effect = lower value | 140,000 compounds, 1.5% hits | viability, % at 10 µM;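 active = viability at or under a set limit, the compound median less 4 SD, cut at about 6% in these data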
HUVEC prolif 384: inhibitors of HUVEC proliferation, primary screen, cell-based, 384-well; 86,000 compounds, 1.1% hits; viability, % at 10 µM (by protocol); AID 648, 2007; CellTiter-Glo luminescence, 72 h; stronger effect = lower value;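 active = viability at or below 30%; inactive = viability above 30%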
Large screens that a line does not name were inactive.

O=C1NC(c2ccccn2)Nc2sc3c(c21)CCC3 (configuration not stated)	PTEN del growth 1.8, HCT116 bCat-KO 3.8
Cc1ccc(C(=O)C2CCN(CC(=O)Nc3nc(C)cs3)CC2)cc1	none (no result: Fibroblast inh, H69AR inhibit, HUVEC prolif 384)
COCCNC(=O)C1CC(c2cccc(OC)c2)=NO1 (configuration not stated)	none
O=C(Oc1cccc2ccccc12)c1ccco1	none
CCCCCCCOC(=O)C1=C(C)Nc2ncnn2C1c1cccs1 (configuration not stated)	none
COc1ccc(C2Oc3ccccc3C3=C2C(c2cccs2)n2ncnc2N3)cc1 (configuration not stated)	Fibroblast inh 46.0, H69AR inhibit 18.1
Cc1cnc(NC(=O)CSc2nnc(Cc3ccccc3)n2C)s1	none
Cc1cc(Nc2cccc([N+](=O)[O-])c2)n2c(nc3ccccc32)c1C#N	HCT116 bCat-KO 3.4 (no result: Fibroblast inh, H69AR inhibit, HUVEC prolif 384)
CC(NCCC(c1ccccc1)c1ccccc1)c1ccccc1 (configuration not stated)	Fibroblast inh 2.7, H69AR inhibit 0.2, HCT116 bCat-KO 1.9, HUVEC prolif 384 26
CCCN(CCC)S(=O)(=O)c1ccc(C(=O)Nc2nnc(-c3cc(OC)cc(OC)c3)o2)cc1	H69AR inhibit 16
Cn1c(=O)n(Cc2ccc(F)cc2)c(=O)c2c1nc1n2CCCN1Cc1ccccc1	H69AR inhibit 38
Cc1ccc(C(=O)/C=C/c2ccc(F)cc2)o1	none (no result: Fibroblast inh, H69AR inhibit, HUVEC prolif 384)
COc1ccc(CC(=O)Nc2ccc(-c3noc(-c4ccccc4OC)n3)cc2)cc1	H69AR inhibit 16.9, HUVEC prolif 384 26.0
O=[N+]([O-])c1ccc2nc(-c3ccc(Cl)cc3)[nH]c2c1	PTEN del growth 2.7 (no result: Fibroblast inh, H69AR inhibit, HUVEC prolif 384)
O=C(O)C1CC(=O)N(c2ccc(OCc3ccc(Cl)cc3Cl)cc2)C1 (configuration not stated)	PTEN del growth 3.2, HCT116 bCat-KO 3.3
O=C(N/N=C/c1cn(-c2ccccc2)nc1-c1cc2ccccc2o1)c1cccnc1	PTEN del growth 3.5 (no result: Fibroblast inh, H69AR inhibit, HUVEC prolif 384)
CC(C)C1CC(CCNCc2ccc(N(C)C)cc2)(c2ccccc2)CCO1 (configuration not stated)	PTEN del growth 2.6, HCT116 bCat-KO 2.3 (no result: Fibroblast inh, H69AR inhibit, HUVEC prolif 384)
N#Cc1ccsc1NC(=O)CSc1ncnc2ccccc12	H69AR inhibit 37.6
COC(=O)c1ccccc1NC(=O)C1CC(=O)N(c2ccc(C)cc2)C1 (configuration not stated)	H69AR inhibit 35
N#CC1=C2SCN(Cc3ccco3)CN2C(=O)CC1c1ccccc1F (configuration not stated)	H69AR inhibit 40
CC(=O)N1CCN(c2ccccc2NC(=O)COc2ccc(Cl)cc2Cl)CC1	none
O=C(Nc1cc([N+](=O)[O-])ccc1Cl)C(Sc1ccccc1)c1ccccc1 (configuration not stated)	none (no result: Fibroblast inh, H69AR inhibit, HUVEC prolif 384)
Cc1cccc(Nc2nc(NCc3ccco3)nc(N3CCOCC3)n2)c1	HUVEC prolif 384 7.9
C/C(=N\Nc1cc(-c2ccccc2)nc(-c2ccccc2)n1)c1ccc(O)c(C)c1	PTEN del growth 2.0 (no result: Fibroblast inh, H69AR inhibit, HUVEC prolif 384)
COc1ccc(NC(=O)COC(=O)c2cc(SC)ccc2Cl)c(OC)c1	none (no result: Fibroblast inh, H69AR inhibit, HUVEC prolif 384)
COc1ccc(Cl)cc1NC(=O)CN1C(=O)CCS(=O)(=O)c2ccccc21	H69AR inhibit 28.9
O=C(/C(=N\Nc1ccccc1)Sc1nnnn1-c1ccccc1)c1ccccc1	none (no result: Fibroblast inh, H69AR inhibit, HUVEC prolif 384)
N#CCSc1nc2c(sc(=S)n2Cc2ccco2)c(=O)n1-c1ccc(F)cc1	H69AR inhibit 39.9
C[C@]12CC[C@@H]3c4ccc(OC(=O)c5ccccc5)cc4CC[C@H]3[C@@H]1CC[C@@H]2O	H69AR inhibit 26
COc1ccc(-c2nc(N3CCOCC3)nc3nn4c(C)c(CCC(=O)O)c(C)nc4c23)cc1	none (no result: PTEN del growth, HCT116 bCat-KO)
O=C(c1ccccc1)C(CCC(CN1CCOCC1)C(=O)c1ccccc1)CN1CCOCC1 (configuration not stated)	PTEN del growth 1.9, Fibroblast inh 50, H69AR inhibit 1.3, HCT116 bCat-KO 1.9
Cc1cc(F)ccc1S(=O)(=O)Nc1ccccc1C(=O)Nc1ccccc1-c1nc2ccccc2[nH]1	HCT116 bCat-KO 3.7 (no result: Fibroblast inh, H69AR inhibit, HUVEC prolif 384)
CCOc1ncccc1C(=O)OCC(=O)NCCc1ccc(OC)cc1	none
O=S(=O)(Nc1ccc2c(c1)OCCO2)c1cccc2cccnc12	none
CC(=O)c1ccn(S(=O)(=O)c2ccccc2)c1	none (no result: Fibroblast inh, H69AR inhibit, HUVEC prolif 384)
O=C(Cc1ccccc1)N1CCN(C(=O)c2cccs2)CC1	none
CCOc1ccc2cc(/C=C/C(=O)c3ccco3)c(Cl)nc2c1	H69AR inhibit 2.4
O=C1CCCN1c1ccc(S(=O)(=O)Oc2ccc(Cl)cc2)cc1[N+](=O)[O-]	none (no result: Fibroblast inh, H69AR inhibit, HUVEC prolif 384)
O=[N+]([O-])c1cccc(C=Nc2cc3c(cc2Br)OCCO3)c1	none (no result: Fibroblast inh, H69AR inhibit, HUVEC prolif 384)
COc1ccccc1NC(=O)C1=C(C)Nc2nnnn2C1c1cc(Br)ccc1OC (configuration not stated)	H69AR inhibit 17
Cc1noc(C)c1C(=O)OC(C)C(=O)Nc1ccc(S(=O)(=O)NC(C)C)cc1 (configuration not stated)	none (no result: Fibroblast inh, H69AR inhibit, HUVEC prolif 384)
COc1ccccc1-c1cc(C(=O)N2CCN(c3ccccc3OC)CC2)no1	H69AR inhibit 27.8
CC(C)Sc1nc(SCC(=O)NCc2ccco2)c2c3c(sc2n1)COC(C)(C)C3	H69AR inhibit 34
COc1ccccc1-n1cnnc1SCC(=O)c1c[nH]c2ccccc12	none (no result: Fibroblast inh, H69AR inhibit, HUVEC prolif 384)
O=c1ccc(Cl)cn1Cc1ccccc1F	none
Cc1cccc(-n2c(N)c(C(=O)NCCN3CCOCC3)c3nc4ccccc4nc32)c1	H69AR inhibit 32
Oc1ccc(-c2n[nH]c(=S)n2-c2ccc3c(c2)OCCO3)cc1	none (no result: Fibroblast inh, H69AR inhibit, HUVEC prolif 384)
CC/C(=C\C1CCCCC1)C(NP(=O)(c1ccccc1)c1ccccc1)c1ccccc1 (configuration not stated)	HCT116 bCat-KO 5.6 (no result: Fibroblast inh, H69AR inhibit, HUVEC prolif 384)
COc1cc(C(=O)Nc2ccc(N(C)C)cc2)cc(OC)c1OC	H69AR inhibit 33
Cc1cc(NCCCN)nc(-c2ccccc2O)n1	H69AR inhibit 21
Cc1onc(-c2c(Cl)cccc2Cl)c1C(=O)N/N=C(\N)COc1ccc(Cl)cc1	HCT116 bCat-KO 5.9 (no result: Fibroblast inh, H69AR inhibit, HUVEC prolif 384)
COc1cccc(/C(O)=C/c2nc3ccc(C(=O)NCCc4cccc(C)c4)cc3[nH]c2=O)c1	none (no result: Fibroblast inh, H69AR inhibit, HUVEC prolif 384)
S=C1NC2=C(CCC/C2=C\c2ccccc2)C(c2ccccc2)N1 (configuration not stated)	none (no result: Fibroblast inh, H69AR inhibit, HUVEC prolif 384)
N#C/C(=C\c1ccco1)C(=O)Nc1cccc2ncccc12	none (no result: Fibroblast inh, H69AR inhibit, HUVEC prolif 384)
CCC(=O)N(Cc1c(C)nn(-c2ccccc2)c1Cl)c1ccc(Cl)cc1	none (no result: Fibroblast inh, H69AR inhibit, HUVEC prolif 384)
CCn1cc([N+](=O)[O-])c(C(=O)Nc2ccn(Cc3ccccc3F)n2)n1	none (no result: Fibroblast inh, H69AR inhibit, HUVEC prolif 384)
Cc1cnc(C(=O)Nc2ccc(N3CCN(C(=O)OC(C)(C)C)CC3)cc2)cn1	H69AR inhibit 28
COc1ccc(S(=O)(=O)N2CCN(CC(=O)Nc3ccc(C)c(F)c3)CC2)cc1	H69AR inhibit 4.9
O=C(NNC1=C(C(=O)C(F)(F)F)CCC1)c1ccccc1O	H69AR inhibit 29.7, HUVEC prolif 384 6.8
Brc1ccc2[nH]c3c(N4CCc5ccccc5C4)ncnc3c2c1	H69AR inhibit 6.3

Assay outcomes from PubChem BioAssay.
